According to ChEMBL document CHEMBL4689842, “EUbOPEN Chemogenomics Library wave 1” (2021):

System: U2OS
Experiment: Multiplex assay against U2OS
Format: toxicity, cell-based
Details: human
Summary of the method: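 Live cells were stained at seeding with Hoechst33342, BioTracker Green Microtubule Cytoskeleton Dye, MitoTracker Red and Annexin V Alexa Fluor 680. Following compound addition, they were imaged on a CQ1 microscope at 37°C and 5% CO2 and gated by CellPathfinder machine learning into Hoechst high-intensity objects or normal cells, with normal cells split into healthy, pyknosed or fragmented nuclei and pyknosed cells into mitotic or apoptotic. Tubulin, mitochondrial-mass and membrane-permeability phenotypes are per cents of healthy-nucleus cells.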

[1] = 12 h, 1 µM, compound concentration 1 uM, replicate 1
[2] = 12 h, 1 µM, compound concentration 1 uM, replicate 2
[3] = 12 h, 10 µM, compound concentration 10 uM, replicate 1
[4] = 12 h, 10 µM, compound concentration 10 uM, replicate 2
[5] = 24 h, 1 µM, compound concentration 1 uM, replicate 1
[6] = 24 h, 1 µM, compound concentration 1 uM, replicate 2
[7] = 24 h, 10 µM, compound concentration 10 uM, replicate 1
[8] = 24 h, 10 µM, compound concentration 10 uM, replicate 2
[9] = 48 h, 1 µM, compound concentration 1 uM, replicate 1
[10] = 48 h, 1 µM, compound concentration 1 uM, replicate 2
[11] = 48 h, 10 µM, compound concentration 10 uM, replicate 1
[12] = 48 h, 10 µM, compound concentration 10 uM, replicate 2

**Q.** How did the “Population Apoptotic (%)” value [1] turn out when `CNc1nc(NCc2ccc(NS(C)(=O)=O)cc2Cl)cc(-c2ccccn2)n1` was run?
**A.** 35%

**Q.** What about the “Population Fragmented Nuclei (%)” value [1] of the same compound?
**A.** 12%

**Q.** And the “Population Healthy Nuclei (%)” value [1]?
**A.** 70%

**Q.** And the “Population Hoechst High Intensity Objects (%)” value [1]?
**A.** 10%

**Q.** And the “Population Membrane Permeable-Phenotype (%)” value [1]?
**A.** 7%

**Q.** What about the “Population Mitochondria Different-Phenotype (%)” value [1] of the same compound?
**A.** 12%

**Q.** And the “Population Mitotic Cells (%)” value [1]?
**A.** 64%

**Q.** What about the “Population Normal (%)” value [1] of the same compound?
**A.** 89%

**Q.** What about the “Population Pyknosed Nuclei (%)” value [1] of the same compound?
**A.** 17%

**Q.** What about the “Population Tubulin-Different-Phenotype (%)” value [1] of the same compound?
**A.** 19%

**Q.** What about the “Total Cell Count” value [1] of the same compound?
**A.** 121

**Q.** What about the “Population Apoptotic (%)” value [2] of the same compound?
**A.** 33%

**Q.** And the “Population Fragmented Nuclei (%)” value [2]?
**A.** 11%

**Q.** And the “Population Healthy Nuclei (%)” value [2]?
**A.** 82%

**Q.** And the “Population Hoechst High Intensity Objects (%)” value [2]?
**A.** 8%

**Q.** And the “Population Membrane Permeable-Phenotype (%)” value [2]?
**A.** 0%

**Q.** And the “Population Mitochondria Different-Phenotype (%)” value [2]?
**A.** 9%

**Q.** What about the “Population Mitotic Cells (%)” value [2] of the same compound?
**A.** 66%

**Q.** And the “Population Normal (%)” value [2]?
**A.** 91%

**Q.** And the “Population Pyknosed Nuclei (%)” value [2]?
**A.** 5%

**Q.** What about the “Population Tubulin-Different-Phenotype (%)” value [2] of the same compound?
**A.** 11%

**Q.** What about the “Total Cell Count” value [2] of the same compound?
**A.** 61

**Q.** What about the “Population Apoptotic (%)” value [3] of the same compound?
**A.** 61%

**Q.** What about the “Population Fragmented Nuclei (%)” value [3] of the same compound?
**A.** 13%

**Q.** What about the “Population Healthy Nuclei (%)” value [3] of the same compound?
**A.** 75%

**Q.** And the “Population Hoechst High Intensity Objects (%)” value [3]?
**A.** 10%

**Q.** What about the “Population Membrane Permeable-Phenotype (%)” value [3] of the same compound?
**A.** 5%

**Q.** And the “Population Mitochondria Different-Phenotype (%)” value [3]?
**A.** 29%

**Q.** What about the “Population Mitotic Cells (%)” value [3] of the same compound?
**A.** 38%

**Q.** What about the “Population Normal (%)” value [3] of the same compound?
**A.** 89%

**Q.** What about the “Population Tubulin-Different-Phenotype (%)” value [3] of the same compound?
**A.** 37%

**Q.** And the “Total Cell Count” value [3]?
**A.** 91

**Q.** And the “Population Apoptotic (%)” value [4]?
**A.** 57%

**Q.** And the “Population Fragmented Nuclei (%)” value [4]?
**A.** 6%

**Q.** What about the “Population Healthy Nuclei (%)” value [4] of the same compound?
**A.** 81%

**Q.** And the “Population Hoechst High Intensity Objects (%)” value [4]?
**A.** 9%

**Q.** And the “Population Membrane Permeable-Phenotype (%)” value [4]?
**A.** 12%

**Q.** And the “Population Mitochondria Different-Phenotype (%)” value [4]?
**A.** 32%

**Q.** And the “Population Mitotic Cells (%)” value [4]?
**A.** 42%

**Q.** What about the “Population Normal (%)” value [4] of the same compound?
**A.** 90%

**Q.** What about the “Population Pyknosed Nuclei (%)” value [4] of the same compound?
**A.** 11%

**Q.** And the “Population Tubulin-Different-Phenotype (%)” value [4]?
**A.** 30%

**Q.** And the “Total Cell Count” value [4]?
**A.** 56

**Q.** What about the “Population Apoptotic (%)” value [5] of the same compound?
**A.** 50%

**Q.** What about the “Population Fragmented Nuclei (%)” value [5] of the same compound?
**A.** 9%

**Q.** And the “Population Healthy Nuclei (%)” value [5]?
**A.** 78%

**Q.** And the “Population Hoechst High Intensity Objects (%)” value [5]?
**A.** 8%

**Q.** What about the “Population Membrane Permeable-Phenotype (%)” value [5] of the same compound?
**A.** 3%

**Q.** What about the “Population Mitochondria Different-Phenotype (%)” value [5] of the same compound?
**A.** 17%

**Q.** What about the “Population Mitotic Cells (%)” value [5] of the same compound?
**A.** 50%

**Q.** And the “Population Normal (%)” value [5]?
**A.** 91%

**Q.** What about the “Population Pyknosed Nuclei (%)” value [5] of the same compound?
**A.** 11%

**Q.** And the “Population Tubulin-Different-Phenotype (%)” value [5]?
**A.** 19%

**Q.** And the “Total Cell Count” value [5]?
**A.** 125

**Q.** And the “Population Apoptotic (%)” value [6]?
**A.** 25%

**Q.** And the “Population Fragmented Nuclei (%)” value [6]?
**A.** 8%

**Q.** And the “Population Healthy Nuclei (%)” value [6]?
**A.** 85%

**Q.** And the “Population Hoechst High Intensity Objects (%)” value [6]?
**A.** 1%

**Q.** And the “Population Membrane Permeable-Phenotype (%)” value [6]?
**A.** 0%

**Q.** And the “Population Mitochondria Different-Phenotype (%)” value [6]?
**A.** 11%

**Q.** And the “Population Mitotic Cells (%)” value [6]?
**A.** 75%

**Q.** And the “Population Normal (%)” value [6]?
**A.** 98%

**Q.** And the “Population Pyknosed Nuclei (%)” value [6]?
**A.** 5%

**Q.** And the “Population Tubulin-Different-Phenotype (%)” value [6]?
**A.** 11%

**Q.** And the “Total Cell Count” value [6]?
**A.** 67

**Q.** And the “Population Apoptotic (%)” value [7]?
**A.** 52%

**Q.** What about the “Population Fragmented Nuclei (%)” value [7] of the same compound?
**A.** 18%

**Q.** What about the “Population Healthy Nuclei (%)” value [7] of the same compound?
**A.** 67%

**Q.** What about the “Population Hoechst High Intensity Objects (%)” value [7] of the same compound?
**A.** 8%

**Q.** What about the “Population Membrane Permeable-Phenotype (%)” value [7] of the same compound?
**A.** 6%

**Q.** And the “Population Mitochondria Different-Phenotype (%)” value [7]?
**A.** 23%

**Q.** And the “Population Mitotic Cells (%)” value [7]?
**A.** 47%

**Q.** And the “Population Normal (%)” value [7]?
**A.** 91%

**Q.** And the “Population Pyknosed Nuclei (%)” value [7]?
**A.** 14%

**Q.** What about the “Population Tubulin-Different-Phenotype (%)” value [7] of the same compound?
**A.** 29%

**Q.** And the “Total Cell Count” value [7]?
**A.** 113

**Q.** And the “Population Apoptotic (%)” value [8]?
**A.** 50%

**Q.** And the “Population Fragmented Nuclei (%)” value [8]?
**A.** 20%

**Q.** What about the “Population Healthy Nuclei (%)” value [8] of the same compound?
**A.** 66%

**Q.** And the “Population Hoechst High Intensity Objects (%)” value [8]?
**A.** 10%

**Q.** And the “Population Membrane Permeable-Phenotype (%)” value [8]?
**A.** 4%

**Q.** What about the “Population Mitochondria Different-Phenotype (%)” value [8] of the same compound?
**A.** 26%

**Q.** What about the “Population Mitotic Cells (%)” value [8] of the same compound?
**A.** 50%

**Q.** What about the “Population Normal (%)” value [8] of the same compound?
**A.** 89%

**Q.** What about the “Population Pyknosed Nuclei (%)” value [8] of the same compound?
**A.** 12%

**Q.** What about the “Population Tubulin-Different-Phenotype (%)” value [8] of the same compound?
**A.** 17%

**Q.** What about the “Total Cell Count” value [8] of the same compound?
**A.** 71

**Q.** And the “Population Apoptotic (%)” value [9]?
**A.** 41%

**Q.** And the “Population Fragmented Nuclei (%)” value [9]?
**A.** 12%

**Q.** And the “Population Healthy Nuclei (%)” value [9]?
**A.** 76%

**Q.** What about the “Population Hoechst High Intensity Objects (%)” value [9] of the same compound?
**A.** 7%

**Q.** What about the “Population Membrane Permeable-Phenotype (%)” value [9] of the same compound?
**A.** 0%

**Q.** What about the “Population Mitochondria Different-Phenotype (%)” value [9] of the same compound?
**A.** 21%

**Q.** And the “Population Mitotic Cells (%)” value [9]?
**A.** 58%

**Q.** What about the “Population Normal (%)” value [9] of the same compound?
**A.** 92%

**Q.** What about the “Population Pyknosed Nuclei (%)” value [9] of the same compound?
**A.** 11%

**Q.** And the “Population Tubulin-Different-Phenotype (%)” value [9]?
**A.** 21%

**Q.** And the “Total Cell Count” value [9]?
**A.** 114

**Q.** What about the “Population Apoptotic (%)” value [10] of the same compound?
**A.** 0%

**Q.** And the “Population Fragmented Nuclei (%)” value [10]?
**A.** 6%

**Q.** And the “Population Healthy Nuclei (%)” value [10]?
**A.** 90%

**Q.** And the “Population Hoechst High Intensity Objects (%)” value [10]?
**A.** 3%

**Q.** And the “Population Membrane Permeable-Phenotype (%)” value [10]?
**A.** 2%

**Q.** What about the “Population Mitochondria Different-Phenotype (%)” value [10] of the same compound?
**A.** 19%

**Q.** What about the “Population Mitotic Cells (%)” value [10] of the same compound?
**A.** 100%

**Q.** And the “Population Normal (%)” value [10]?
**A.** 96%

**Q.** What about the “Population Pyknosed Nuclei (%)” value [10] of the same compound?
**A.** 3%

**Q.** What about the “Population Tubulin-Different-Phenotype (%)” value [10] of the same compound?
**A.** 15%

**Q.** And the “Total Cell Count” value [10]?
**A.** 71

**Q.** What about the “Population Apoptotic (%)” value [11] of the same compound?
**A.** 64%

**Q.** What about the “Population Healthy Nuclei (%)” value [11] of the same compound?
**A.** 53%

**Q.** What about the “Population Hoechst High Intensity Objects (%)” value [11] of the same compound?
**A.** 8%

**Q.** What about the “Population Membrane Permeable-Phenotype (%)” value [11] of the same compound?
**A.** 7%

**Q.** What about the “Population Mitochondria Different-Phenotype (%)” value [11] of the same compound?
**A.** 28%

**Q.** What about the “Population Mitotic Cells (%)” value [11] of the same compound?
**A.** 35%

**Q.** What about the “Population Normal (%)” value [11] of the same compound?
**A.** 91%

**Q.** And the “Population Pyknosed Nuclei (%)” value [11]?
**A.** 25%

**Q.** And the “Population Tubulin-Different-Phenotype (%)” value [11]?
**A.** 10%

**Q.** And the “Total Cell Count” value [11]?
**A.** 165

**Q.** What about the “Population Apoptotic (%)” value [12] of the same compound?
**A.** 44%

**Q.** And the “Population Fragmented Nuclei (%)” value [12]?
**A.** 21%

**Q.** And the “Population Healthy Nuclei (%)” value [12]?
**A.** 51%

**Q.** And the “Population Hoechst High Intensity Objects (%)” value [12]?
**A.** 13%

**Q.** And the “Population Membrane Permeable-Phenotype (%)” value [12]?
**A.** 20%

**Q.** And the “Population Mitochondria Different-Phenotype (%)” value [12]?
**A.** 41%

**Q.** And the “Population Mitotic Cells (%)” value [12]?
**A.** 55%

**Q.** And the “Population Normal (%)” value [12]?
**A.** 86%

**Q.** And the “Population Pyknosed Nuclei (%)” value [12]?
**A.** 27%

**Q.** What about the “Population Tubulin-Different-Phenotype (%)” value [12] of the same compound?
**A.** 23%

**Q.** What about the “Total Cell Count” value [12] of the same compound?
**A.** 124
